Source: ChEMBL document CHEMBL2424587, “Antiproliferative activity of abietane diterpenoids against human tumor cells” (J Nat Prod, 2013)
The source made the active and inactive calls. No cut-off for these calls is given here.

Columns and labels:
HL-60 [1] = assay: Induction of apoptosis in human HL60 cells after 24 hrs by flow cytometry in presence of JNK/SAPK inhibitor SP600125; type: functional, cell-based
HL-60 [2] = assay: Induction of ROS-mediated cell death in human HL60 cells preincubated for 2 hrs in presence of NAC; type: functional, cell-based
Outline: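 Antioxidant test in HL-60 cells: NAC 10 mM added with the diterpene, or NAC and diterpene preincubated together for 2 h before addition to cells; cell death then measured.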

HL-60 [3] = assay: Induction of apoptosis in human HL60 cells assessed as DNA fragmentation at 3 uM after 24 hrs by […]; type: functional, cell-based
HL-60 [4] = assay: Induction of apoptosis in human HL60 cells after 24 hrs by flow cytometry in presence of MEK2 inhibitor U0126; type: functional, cell-based
HL-60 [5] = assay: Induction of intracellular ROS generation in human HL60 cells at 3 uM after 15 mins to 4 hrs by flow cytometry; type: functional, cell-based
Outline: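 HL-60 cells given 3 μM diterpene for the indicated times, then loaded with H2-DCF-DA. Fluorescence of oxidized H2DCF was measured by flow cytometry. Three independent experiments.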

HL-60 [6] = assay: Induction of apoptosis in human HL60 cells assessed as procaspase-6 cleavage at 3 uM after 24 hrs by immunoblotting analysis; type: functional, cell-based
Outline: (§1)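 HL-60 cells treated 24 h with 3 μM; immunoblots of lysates probed with antibodies that recognize both pro-caspases and cleaved caspases, and for PARP.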

HL-60 [7] = assay: Induction of apoptosis in human HL60 cells assessed as accumulation at sub-G1 phase at 3 uM after 24 hrs by AnnexinV-FITC/propidium iodide staining-based flow cytometry (reference value: 4%)
HL-60 [8] = assay: Induction of apoptosis in human HL60 cells after 24 hrs by flow cytometry in presence of MEK1 inhibitor PD98059; type: functional, cell-based
HL-60 [9] = assay: Induction of apoptosis in human HL60 cells assessed as reduction in mitochondrial membrane potential at 3 uM after 24 hrs by JC-1 staining-based flow cytometry in presence of cyclosporin A; type: functional, cell-based
Outline: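 HL-60 cells exposed to 3 μM diterpene for 24 h alongside permeability transition pore inhibitors cyclosporin A (25 μM, 24 h) or bongkrekic acid (25−50 μM, 24 h). Apoptosis was scored by flow cytometry. Mitochondrial membrane potential was read by JC-1 fluorescence on flow cytometry.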

HL-60 [10] = assay: Induction of apoptosis in human HL60 cells assessed as hypodiploid cells at 3 uM by flow cytometry; type: functional, cell-based; settings: TDE = time-dependent effect
HL-60 [11] = assay: Induction of ROS-mediated cell death in human HL60 cells at 3 uM after 15 mins to 4 hrs by flow cytometry in presence of NAC; type: functional, cell-based
HL-60 [12] = assay: Induction of apoptosis in human HL60 cells assessed as decrease in Bcl-2 level by Western blotting analysis; type: functional, cell-based
Outline: (§2)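 HL-60 cells incubated with the diterpene; whole-cell lysates probed by Western blot for Bcl-2 family proteins, with β-actin as loading control.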

HL-60 [13] = assay: Induction of apoptosis in human HL60 cells after 24 hrs by flow cytometry in presence of p38 MAPK inhibitor SB203580 (reference value: 15.1 +/- 3.8%); type: functional
HL-60 [14] = assay: Induction of apoptosis in human HL60 cells assessed as decrease in Bax level by Western blotting analysis; type: functional, cell-based; outline: as §2
HL-60 [15] = assay: Induction of apoptosis in human HL60 cells assessed as fragmented and/or condensed nuclei at 3 uM after 24 hrs by transmission electron microscopy; type: functional, cell-based
Outline: (§3)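 HL-60 cells incubated 24 h with 3 μM compound and examined by transmission electron microscopy for ultrastructural changes.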

HL-60 [16] = assay: Cell cycle arrest in human HL60 cells assessed as accumulation at G2-M phase at 3 uM after 24 hrs by […]propidium iodide staining-based flow cytometry (reference value: 4%); type: functional
HL-60 [17] = assay: Induction of apoptosis in human HL60 cells assessed as procaspase-7 cleavage at 3 uM after 24 hrs by immunoblotting analysis; type: functional, cell-based; outline: as §1
HL-60 [18] = assay: Induction of apoptosis in human HL60 cells assessed as dense perinuclear condensation at 3 uM after 24 hrs by transmission electron microscopy; type: functional, cell-based; outline: as §3
HL-60 [19] = assay: Cell cycle arrest in human HL60 cells assessed as accumulation at G1 phase at 3 uM after 24 hrs by […]propidium iodide staining-based flow cytometry (reference value: 43%); type: functional
HL-60 [20] = assay: Induction of apoptosis in human HL60 cells assessed as abundant vacuoles at 3 uM after 24 hrs by transmission electron microscopy; type: functional, cell-based; outline: as §3

Row | SMILES | Activity (HL-60 [1]) | Activity (HL-60 [2]) | Activity (HL-60 [3]) | Activity (HL-60 [4]) | Activity (HL-60 [5]) | Activity (HL-60 [6]) | Activity (HL-60 [7]) | Activity (HL-60 [8]) | Activity (HL-60 [9]) | Activity (HL-60 [10]) | Activity (HL-60 [11]) | Activity (HL-60 [12]) | Activity (HL-60 [13]) | Activity (HL-60 [14]) | Activity (HL-60 [15]) | Activity (HL-60 [16]) | Activity (HL-60 [17]) | Activity (HL-60 [18]) | Activity (HL-60 [19]) | Activity (HL-60 [20])
1 | COc1ccc(C(=O)OC2=C(C(C)C)C(=O)C3=C(C2=O)[C@@]2(C)CCCC(C)(C)[C@@H]2[C@H](O)[C@H]3OC(C)=O)cc1 | Active | inactive | Active | Active | inactive | inactive | 8% | Active | Active | tde | – | – | – | – | – | – | – | – | – | –
2 | CC(=O)O[C@H]1C2=C(C(=O)C(OC(=O)c3ccc(Cl)cc3)=C(C(C)C)C2=O)[C@@]2(C)CCCC(C)(C)[C@@H]2[C@@H]1O | – | inactive | Active | – | – | inactive | 9% | – | Active | tde | inactive | Active | Active | Active | – | – | – | – | – | –
3 | CC(=O)O[C@H]1C2=C(C(=O)C(OC(=O)c3ccccc3)=C(C(C)C)C2=O)[C@@]2(C)CCCC(C)(C)[C@@H]2[C@@H]1OC(=O)c1ccccc1 | Active | inactive | Active | Active | – | Active | – | Active | Active | tde | inactive | – | Active | – | Active | 16% | Active | Active | 30% | Active
